# Experimental data reported in ChEMBL document CHEMBL1806446, “Synthesis and evaluation of hermitamides A and B as human voltage-gated sodium channel blockers” (Bioorg Med Chem, 2011).
# Experiments:
# Rattus norvegicus = species: Rattus norvegicus; assay: Displacement of [3H]batrachotoxin from neurotoxin site 2 of voltage-gated sodium channel in rat forebrain tissue at 10 uM after 60 mins
# Summary of the method: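 Rat forebrain membranes (10 mg tissue/well) incubated with [3H]-BTX (30–60 Ci/mmol) in 50 mM HEPES pH 7.4 with 130 mM choline chloride, 37 °C, 60 min; test at 10 μM. Stopped by rapid vacuum filtration onto glass fiber filters; bound radioactivity counted against control and expressed as percent displacement. Aconitine (1 μM) positive control.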
# [1] = molecular target: Sodium channel protein type 2 subunit alpha (Homo sapiens) (UniProt Q99250); assay: Inhibition of human voltage-gated sodium channel 1.2 expressed in HEK293 cells at 100 nM by […]; type: cell-based
# Sequence of Sodium channel protein type 2 subunit alpha (Homo sapiens) (Q99250 whole entry, looked up, the tested form may be a part): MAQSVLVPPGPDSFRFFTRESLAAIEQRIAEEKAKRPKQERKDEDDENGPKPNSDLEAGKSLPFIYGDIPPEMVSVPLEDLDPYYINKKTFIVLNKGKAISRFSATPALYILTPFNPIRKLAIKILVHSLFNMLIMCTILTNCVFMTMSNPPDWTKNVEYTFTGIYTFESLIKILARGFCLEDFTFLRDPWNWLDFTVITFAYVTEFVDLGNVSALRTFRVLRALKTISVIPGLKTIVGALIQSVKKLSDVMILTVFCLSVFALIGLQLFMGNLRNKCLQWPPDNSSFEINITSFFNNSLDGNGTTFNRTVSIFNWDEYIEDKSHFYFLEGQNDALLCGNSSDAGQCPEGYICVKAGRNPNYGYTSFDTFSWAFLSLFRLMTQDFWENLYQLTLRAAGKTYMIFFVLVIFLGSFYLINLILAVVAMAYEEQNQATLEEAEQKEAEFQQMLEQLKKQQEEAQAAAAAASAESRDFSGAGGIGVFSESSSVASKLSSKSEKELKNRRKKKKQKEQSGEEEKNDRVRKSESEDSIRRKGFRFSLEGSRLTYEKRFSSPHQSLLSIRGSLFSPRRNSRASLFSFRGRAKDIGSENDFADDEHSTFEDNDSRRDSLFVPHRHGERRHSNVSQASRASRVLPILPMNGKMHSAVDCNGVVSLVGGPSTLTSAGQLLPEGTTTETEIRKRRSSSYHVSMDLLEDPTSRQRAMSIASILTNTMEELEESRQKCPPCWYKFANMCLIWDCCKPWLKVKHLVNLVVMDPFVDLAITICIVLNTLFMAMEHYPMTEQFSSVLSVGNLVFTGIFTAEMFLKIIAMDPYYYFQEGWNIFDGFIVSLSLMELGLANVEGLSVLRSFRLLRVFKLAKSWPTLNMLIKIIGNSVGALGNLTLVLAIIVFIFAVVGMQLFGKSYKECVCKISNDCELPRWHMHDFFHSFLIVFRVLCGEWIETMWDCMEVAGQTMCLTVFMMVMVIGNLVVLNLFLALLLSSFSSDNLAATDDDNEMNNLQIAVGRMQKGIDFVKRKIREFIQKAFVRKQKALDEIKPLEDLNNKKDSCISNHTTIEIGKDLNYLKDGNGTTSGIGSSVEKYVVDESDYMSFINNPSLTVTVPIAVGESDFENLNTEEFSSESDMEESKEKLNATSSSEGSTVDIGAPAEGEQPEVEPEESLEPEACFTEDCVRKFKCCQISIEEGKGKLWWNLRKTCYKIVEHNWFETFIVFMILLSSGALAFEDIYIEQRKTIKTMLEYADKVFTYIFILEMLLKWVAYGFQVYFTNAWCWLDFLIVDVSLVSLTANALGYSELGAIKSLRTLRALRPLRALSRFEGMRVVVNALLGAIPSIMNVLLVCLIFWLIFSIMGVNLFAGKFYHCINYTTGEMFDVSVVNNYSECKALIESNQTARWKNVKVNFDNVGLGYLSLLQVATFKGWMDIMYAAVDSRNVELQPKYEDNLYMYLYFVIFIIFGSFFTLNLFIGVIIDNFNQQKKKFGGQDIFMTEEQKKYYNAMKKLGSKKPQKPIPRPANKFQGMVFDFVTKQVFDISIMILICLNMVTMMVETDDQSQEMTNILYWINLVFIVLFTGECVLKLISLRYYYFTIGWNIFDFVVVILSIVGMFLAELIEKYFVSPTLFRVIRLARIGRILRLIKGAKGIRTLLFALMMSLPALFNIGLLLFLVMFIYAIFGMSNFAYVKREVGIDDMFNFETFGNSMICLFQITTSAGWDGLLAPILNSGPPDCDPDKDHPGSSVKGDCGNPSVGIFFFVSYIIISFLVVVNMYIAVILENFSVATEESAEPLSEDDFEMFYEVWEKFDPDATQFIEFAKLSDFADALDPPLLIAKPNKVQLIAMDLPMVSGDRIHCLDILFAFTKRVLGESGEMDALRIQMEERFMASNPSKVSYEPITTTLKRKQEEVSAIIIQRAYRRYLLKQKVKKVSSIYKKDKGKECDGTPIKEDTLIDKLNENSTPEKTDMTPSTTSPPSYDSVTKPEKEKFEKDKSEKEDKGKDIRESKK
# Summary of the method: (§1)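 HEK293 cells stably expressing hNav1.2, grown in DMEM/F12 with 10% FBS and G418 at 37 °C. Whole-cell patch clamp at 20–22 °C with ≥75% series resistance compensation. Currents evoked by a 25 ms step from –60 to +10 mV every 15 s. Compound was diluted from DMSO stock into perfusion, ≤0.1% DMSO final, applied after a 3 min control until steady state. Reported as percent block, mean ± SEM.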
# [2] = molecular target: Sodium channel protein type 2 subunit alpha (Homo sapiens) (UniProt Q99250); assay: Inhibition of human voltage-gated sodium channel 1.2 expressed in HEK293 cells at 1 uM by […]; type: cell-based; summary of the method: as §1
# [3] = molecular target: Sodium channel protein type 2 subunit alpha (Homo sapiens) (UniProt Q99250); assay: Inhibition of human voltage-gated sodium channel 1.2 expressed in human HEK293 cells at 10 uM by […]; type: cell-based; summary of the method: as §1
compound,measurement,setting,value
CCCCCCCC(C/C=C/CCC(=O)NCCc1ccccc1)OC (racemic),Activity,Rattus norvegicus,15.7%
same,inhibition,[1],< 10%
same,inhibition,[2],49.7%
same,inhibition,[3],90.2%
CCCCCCC[C@@H](C/C=C/CCC(=O)NCCc1c[nH]c2ccccc12)OC,Activity,Rattus norvegicus,29%
same,inhibition,[1],17.2%
same,inhibition,[2],87.8%
same,inhibition,[3],100%
CCCCCCCC(C/C=C/CCC(=O)NCCc1c[nH]c2ccccc12)OC (racemic),Activity,Rattus norvegicus,36%
same,inhibition,[1],24.3%
same,inhibition,[2],88.4%
same,inhibition,[3],100%
CCCCCCC[C@H](C/C=C/CCC(=O)NCCc1ccccc1)OC,Activity,Rattus norvegicus,13.8%
same,inhibition,[1],< 10%
same,inhibition,[2],58.7%
CCCCCCC[C@H](C/C=C/CCC(=O)O)OC,Activity,Rattus norvegicus,11.9%
CCCCCCCC(C/C=C/CCC(=O)O)OC (racemic),Activity,Rattus norvegicus,7.35%
CCCCCCC[C@@H](C/C=C/CCC(=O)O)OC,Activity,Rattus norvegicus,7.77%
CCCCCCC[C@H](C/C=C/CCC(=O)NCCc1c[nH]c2ccccc12)OC,Activity,Rattus norvegicus,20.3%
same,inhibition,[1],28.8%
same,inhibition,[2],80.7%
O=C1NC(=O)C(c2ccccc2)(c2ccccc2)N1,Activity,Rattus norvegicus,19.8%
same,inhibition,[2],< 10%
same,inhibition,[3],10%
CCCCCCC[C@@H](C/C=C/CCC(=O)NCCc1ccccc1)OC,Activity,Rattus norvegicus,15.9%
same,inhibition,[1],15.5%
same,inhibition,[2],74.4%
same,inhibition,[3],94.4%
